Results taken from ChEMBL document CHEMBL4819098, “Novel 1,2,4-triazine-quinoline hybrids: The privileged scaffolds as potent multi-target inhibitors of LPS-induced inflammatory response via dual COX-2 and 15-LOX inhibition” (Eur J Med Chem, 2021).

Experiments:
[1] = target: T1, Prostaglandin G/H synthase 2 (Homo sapiens) (UniProt P35354); test: Inhibition of COX-2 in human whole blood assessed as reduction in PGE2 production at 10 uM measured after 24 hrs by EIA; type: tissue-based
T1 sequence (whole entry): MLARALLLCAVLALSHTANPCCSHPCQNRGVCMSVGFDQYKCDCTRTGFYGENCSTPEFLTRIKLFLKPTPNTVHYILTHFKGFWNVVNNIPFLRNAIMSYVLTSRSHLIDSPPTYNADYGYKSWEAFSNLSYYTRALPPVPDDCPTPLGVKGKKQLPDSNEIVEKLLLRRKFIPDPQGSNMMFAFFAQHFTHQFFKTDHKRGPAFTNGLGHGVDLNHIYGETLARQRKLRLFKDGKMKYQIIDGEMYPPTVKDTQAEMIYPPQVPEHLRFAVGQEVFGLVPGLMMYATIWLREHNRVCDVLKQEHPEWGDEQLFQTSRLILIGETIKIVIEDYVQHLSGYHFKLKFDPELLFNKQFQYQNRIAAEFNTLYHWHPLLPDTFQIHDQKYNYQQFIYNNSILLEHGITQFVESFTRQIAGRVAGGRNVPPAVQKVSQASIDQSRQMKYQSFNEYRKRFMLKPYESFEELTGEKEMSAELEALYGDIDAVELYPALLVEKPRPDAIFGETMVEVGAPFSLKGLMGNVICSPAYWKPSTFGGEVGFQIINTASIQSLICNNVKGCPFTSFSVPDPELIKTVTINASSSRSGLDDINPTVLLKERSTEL

[2] = target: COX-1 (Prostaglandin G/H synthase 1) (Homo sapiens, UniProt P23219); test: Inhibition of COX-1 in human whole blood assessed as reduction in thromboxane B2 production at 10 uM measured after 1 hr by EIA; type: tissue-based
Chain of COX-1 (Prostaglandin G/H synthase 1) (P23219 whole entry): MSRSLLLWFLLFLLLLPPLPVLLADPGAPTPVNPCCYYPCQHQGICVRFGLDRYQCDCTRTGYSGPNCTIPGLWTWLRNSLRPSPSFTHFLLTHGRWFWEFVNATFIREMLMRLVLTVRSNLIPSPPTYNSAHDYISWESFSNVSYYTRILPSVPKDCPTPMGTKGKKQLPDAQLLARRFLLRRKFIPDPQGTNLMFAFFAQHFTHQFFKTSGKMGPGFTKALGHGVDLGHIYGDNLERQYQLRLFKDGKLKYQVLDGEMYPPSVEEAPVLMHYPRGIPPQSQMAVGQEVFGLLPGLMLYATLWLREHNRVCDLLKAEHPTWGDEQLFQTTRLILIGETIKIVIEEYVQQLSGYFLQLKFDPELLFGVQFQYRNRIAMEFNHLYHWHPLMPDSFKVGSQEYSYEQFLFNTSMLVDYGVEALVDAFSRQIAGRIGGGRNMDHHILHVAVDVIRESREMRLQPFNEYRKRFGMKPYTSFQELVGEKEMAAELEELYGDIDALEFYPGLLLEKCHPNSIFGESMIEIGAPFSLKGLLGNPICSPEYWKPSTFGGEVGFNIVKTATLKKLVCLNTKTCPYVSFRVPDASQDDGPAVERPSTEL

[3] = Inhibition of soybean 15-LOX using linolenic acid as substrate by spectrophotometric analysis; design: species or system Glycine max
[4] = target: T2, Prostaglandin G/H synthase 2 (Homo sapiens, UniProt P35354); test: Inhibition of COX-2 (unknown origin) using arachidonic acid as substrate preincubated with enzyme for 1 min followed by substrate addition by fluorometric analysis
T2 sequence (P35354 whole entry): T1 sequence (whole entry)

[5] = Inhibition of soybean 5-LOX; design: species or system Glycine max
[6] = target: T3, Prostaglandin G/H synthase 1 (Ovis aries, UniProt P05979); test: Inhibition of ovine COX-1 using arachidonic acid as substrate preincubated with enzyme for 5 mins followed by incubation with substrate for 5 mins by colorimetric analysis
T3 sequence (P05979 whole entry): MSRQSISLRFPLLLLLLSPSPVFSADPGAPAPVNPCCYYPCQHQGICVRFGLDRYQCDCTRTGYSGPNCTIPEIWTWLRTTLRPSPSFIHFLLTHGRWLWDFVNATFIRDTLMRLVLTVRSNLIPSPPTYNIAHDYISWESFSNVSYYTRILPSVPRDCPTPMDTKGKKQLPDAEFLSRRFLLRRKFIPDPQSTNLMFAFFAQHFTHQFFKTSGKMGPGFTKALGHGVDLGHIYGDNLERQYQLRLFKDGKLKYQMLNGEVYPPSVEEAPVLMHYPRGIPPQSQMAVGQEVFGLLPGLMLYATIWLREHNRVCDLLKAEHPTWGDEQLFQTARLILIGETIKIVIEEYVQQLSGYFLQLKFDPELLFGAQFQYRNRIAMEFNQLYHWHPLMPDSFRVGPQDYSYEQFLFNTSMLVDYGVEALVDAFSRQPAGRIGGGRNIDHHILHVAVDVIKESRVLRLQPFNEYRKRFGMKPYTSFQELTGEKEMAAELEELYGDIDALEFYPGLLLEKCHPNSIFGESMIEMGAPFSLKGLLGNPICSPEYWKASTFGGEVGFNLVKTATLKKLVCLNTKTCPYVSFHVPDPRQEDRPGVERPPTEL

[7] = target: T4, Prostaglandin G/H synthase 2 (Ovis aries, UniProt P79208); test: Inhibition of ovine COX-2 using arachidonic acid as substrate preincubated with enzyme for 5 mins followed by incubation with substrate for 5 mins by colorimetric analysis
T4 sequence (P79208 whole entry): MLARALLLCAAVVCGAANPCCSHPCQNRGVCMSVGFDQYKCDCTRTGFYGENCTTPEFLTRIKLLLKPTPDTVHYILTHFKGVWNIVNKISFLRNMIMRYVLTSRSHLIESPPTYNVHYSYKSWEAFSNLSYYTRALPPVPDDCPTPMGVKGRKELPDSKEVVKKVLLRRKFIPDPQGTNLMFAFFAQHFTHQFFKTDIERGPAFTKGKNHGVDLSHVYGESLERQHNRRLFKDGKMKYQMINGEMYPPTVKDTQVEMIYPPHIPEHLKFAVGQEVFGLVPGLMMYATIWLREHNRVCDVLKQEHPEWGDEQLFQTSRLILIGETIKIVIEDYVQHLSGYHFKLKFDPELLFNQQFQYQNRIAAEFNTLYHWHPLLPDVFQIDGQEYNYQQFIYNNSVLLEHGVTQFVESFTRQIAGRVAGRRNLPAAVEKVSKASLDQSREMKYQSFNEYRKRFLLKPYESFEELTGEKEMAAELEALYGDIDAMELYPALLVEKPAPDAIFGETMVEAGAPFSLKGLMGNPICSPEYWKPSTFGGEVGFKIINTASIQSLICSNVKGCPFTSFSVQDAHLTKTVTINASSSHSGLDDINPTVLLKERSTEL

[8] = target: T4, Prostaglandin G/H synthase 2; test: Inhibition of ovine COX-2 by EIA
[9] = target: T3, Prostaglandin G/H synthase 1; test: Inhibition of ovine COX-1 by EIA
[10] = Selectivity index, ratio of IC50 for ovine COX-1 to IC50 for human recombinant COX-2
Outline: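 Enzyme kit assay with ovine COX-1 and human recombinant COX-2. IC50 determined from three replicates. Selectivity index taken as IC50(COX-1)/IC50(COX-2).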

RAW264.7 [11] = test: Potency index, ratio of celecoxib IC50 to test compound IC50 for inhibition of LPS-induced IL-6 production in mouse RAW264.7 cells preincubated for 2 hrs followed by LPS stimulation and measured after 20 hrs by ELISA; type: functional; conditions: time 22 hrs
RAW264.7 [12] = test: Inhibition of LPS-induced TNFalpha production in mouse RAW264.7 cells preincubated for 2 hrs followed by LPS stimulation and measured after 20 hrs by ELISA; type: functional, cell-based
RAW264.7 [13] = test: Potency index, ratio of diclofenac sodium IC50 to test compound IC50 for inhibition of LPS-induced IL-6 production in mouse RAW264.7 cells preincubated for 2 hrs followed by LPS stimulation and measured after 20 hrs by ELISA; type: functional; conditions: time 22 hrs
[14] = target: T3, Prostaglandin G/H synthase 1; test: Inhibition of ovine COX-1 using arachidonic acid as substrate preincubated with enzyme for 5 mins followed by substrate addition by colorimetric analysis
RAW264.7 [15] = test: Cytotoxicity against mouse RAW264.7 cells assessed as reduction in cell viability by MTS assay; type: cell-based
Outline: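 RAW 264.7 macrophage viability at the tested concentrations measured by MTS assay.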

[16] = Inhibition of soybean 15-LOX using arachidonic acid or linolenic acid as substrate in presence of hydrogen peroxide incubated for 5 mins by colorimetric analysis; design: species or system Glycine max
RAW264.7 [17] = test: Inhibition of LPS-induced 15(S)-HETE production in mouse RAW264.7 cells preincubated for 2 hrs followed by LPS stimulation and measured after 20 hrs by ELISA; type: functional, cell-based
RAW264.7 [18] = test: (§1) Antioxidant activity in mouse RAW264.7 cells assessed as inhibition of LPS-induced intracellular ROS production preincubated for 2 hrs followed by LPS stimulation and measured after 20 hrs by DCFH-DA staining based fluorescence analysis; type: functional, cell-based
RAW264.7 [19] = test: as §1, with “Potency index, ratio of celecoxib IC50 to test compound IC50 for antioxidant” for “Antioxidant”; type: functional; conditions: time 22 hrs
[20] = target: T1, Prostaglandin G/H synthase 2 (Homo sapiens); test: Potency index, ratio of diclofenac sodium IC50 to test compound IC50 for human recombinant COX-2 using arachidonic acid as substrate preincubated with enzyme for 5 mins followed by substrate addition by colorimetric analysis
RAW264.7 [21] = test: Inhibition of LPS-induced IL-6 production in mouse RAW264.7 cells preincubated for 2 hrs followed by LPS stimulation and measured after 20 hrs by ELISA; type: functional, cell-based
RAW264.7 [22] = test: Potency index, ratio of celecoxib IC50 to test compound IC50 for inhibition of LPS-induced 15(S)-HETE production in mouse RAW264.7 cells preincubated for 2 hrs followed by LPS stimulation and measured after 20 hrs by ELISA; type: functional; conditions: time 22 hrs
[23] = target: T2, Prostaglandin G/H synthase 2; test: Inhibition of human recombinant COX-2 using arachidonic acid as substrate preincubated with enzyme for 5 mins followed by substrate addition by colorimetric analysis
[24] = target: T3, Prostaglandin G/H synthase 1; test: Inhibition of ovine COX-1 by colorimetric analysis
[25] = target: T2, Prostaglandin G/H synthase 2; test: Inhibition of human recombinant COX-2 using arachidonic acid as substrate preincubated with enzyme for 20 mins followed by incubation with substrate for 2 mins by ADPH based fluorometric analysis
[26] = target: T3, Prostaglandin G/H synthase 1; test: Inhibition of ovine COX-1 using arachidonic acid as substrate preincubated with enzyme for 20 mins followed by incubation with substrate for 2 mins by ADPH based fluorometric analysis

COc1ccc(C2=C(c3ccc(OC)cc3)NNC(N/N=C/c3ccc(F)cc3)=N2)cc1
inhibition [1]: 72%
inhibition at 1 h, 10 µM [2]: 69%
IC50 [3]: 124 µM

COc1ccc2ccc(F)c(CC(=O)N/N=C/c3ccc(C(F)(F)F)cc3)c2n1
IC50 [4]: 0.13 µM

COc1ccc(-c2nn(-c3ccc(Cl)cc3)cc2/C=C/c2cc(C(=O)N3CCOCC3)c3cc(Cl)ccc3n2)cc1
IC50 [5]: 1.87 µM
IC50 [6]: 11.4 µM
IC50 [7]: 0.1 µM

CCOC(=O)c1cnn(C(=O)c2cc(-c3ccc(Cl)cc3)nc3ccc(OC)cc23)c1N
IC50 [8]: 0.26 µM
IC50 [9]: > 50 µM

O=c1c(Cc2ccccc2)n[nH]c(=S)n1/N=C/c1cc2cc(OCc3ccccc3)ccc2nc1O
Ratio IC50 [10]: 266
Ratio IC50 (RAW264.7 [11]): 1.5
IC50 (RAW264.7 [12]): 19.2 µM
Ratio IC50 (RAW264.7 [13]): 1.7
IC50 [14]: 12.5 µM
Activity (RAW264.7 [15]): Non-Toxic
IC50 [16]: 1.81 µM
IC50 (RAW264.7 [17]): 0.17 µM
IC50 (RAW264.7 [18]): 1.02 µM
Ratio IC50 (RAW264.7 [19]): 11
Ratio IC50 [20]: 17.9
IC50 (RAW264.7 [21]): 7.7 µM
Ratio IC50 (RAW264.7 [22]): 43
IC50 [23]: 0.047 µM

COc1ccc(/C=C2\N=C(c3cccnc3)N(c3ccccc3)NC2=O)cc1
IC50 [24]: 0.1 µM

COc1ccc(-c2cc(-c3nnc(SC/C(=N/O)c4ccccc4)n3-c3ccccc3)c3ccccc3n2)cc1
IC50 [25]: 1.6 µM
IC50 [26]: 0.48 µM
